Activity calls are given as the source filed them. The calls are words filed in the database; no cut-off is given here.
Tests used:
PC-3 [1] = assay: Antitumor activity against human PC-3 cells xenografted in CD1 nude mouse assessed as reduction in tumor volume at 120 mg/kg, po administered 3 times per week for 2 weeks and measured during compound dosing by caliper method; format: functional, organism-based
Method in brief: (§1)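 Male CD1-nude mice received s.c. PC-3 cells and were treated from day 25 after implant, at 0.2 cm³, n = 5. Docetaxel (0.73% ethanol in saline) was given at 5 mg/kg i.v. on day 0. MK-2206 (30% Captisol) was given at 120 mg/kg po on days 1, 3, 5, 8, 10, 12. Caliper volume twice weekly.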

SK-OV-3 [2] = assay: Synergistic antiproliferative activity against lapatinib pretreated human SK-OV-3 cells assessed as combination index at ED90 measured after 72 hrs by celltiter-glo assay; format: functional
NCI-H460 = assay: Induction of apoptosis in human NCI-H460 cells assessed as fold induction of capsase-3/7 activity measured after 24 to 48 hrs in presence of gemcitabine by caspase-glo 3/7 assay; format: functional; conditions: time 24-48 hrs
SK-OV-3 [3] = assay: Synergistic antiproliferative activity against human SK-OV-3 cells assessed as combination index at ED75 measured after 96 hrs in presence of lapatinib by celltiter-glo assay; format: functional
[4] = Toxicity in human SK-OV-3 cells xenografted CB17/icr SCID mouse assessed as mortality at 60 to 120 mg/kg, po administered 3 times per week for 2 weeks starting 2 hrs post lapatinib treatment and measured during compound dosing; format: organism-based; conditions: in vivo, 336 h, dose 60-120 mg/kg
Method in brief: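 SK-OV-3 cells in 50% Matrigel/PBS injected s.c. into flank of female C.B-17/ICR-scid mice; dosing began after 3 wk, randomized at mean tumour 0.13 cm³ (n = 5). Lapatinib 100 mg/kg p.o. in distilled water 5 d/wk for 2 wk; MK-2206 in 30% Captisol p.o. days 0, 2, 4, 7, 9, 11. Body weight and physical signs monitored.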

A2780 = assay: Cell cycle arrest in human A2780 cells assessed as increase in accumulation of cells at sub-G1 phase at 0.12 to 3 umol/L measured after 72 hrs in presence of carboplatin by propidium iodide staining based flow cytometry relative to control; format: functional; conditions: dose 0.12-3 µmol/L, at 0.12 to 3 µM
[5] = molecular target: RAC-alpha serine/threonine-protein kinase (Homo sapiens) (UniProt P31749); assay: Inhibition of AKT in human A-431 cells assessed as reduction in AKT phosphorylation at S473 residue at 5 umol/L measured after 5 hrs by Western blot analysis; format: cell-based; conditions: dose 5.0 µmol/L
Method in brief: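 Cells were lysed in Tris-HCl pH 7.5, 150 mM NaCl, 1% Triton X-100 with protease and phosphatase inhibitors. Lysates were run on SDS-PAGE, transferred to nitrocellulose and probed with phospho-specific antibodies.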

[6] = Toxicity in human NCI-H292 cells xenografted CD-1 mouse assessed as death at 120 mg/kg, po administered 3 times per week for 2 weeks and measured during compound dosing; format: organism-based; conditions: in vivo, 336 h
Method in brief: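 NCI-H292 cells in 50% Matrigel/PBS injected s.c. into flank of female CD1-nude mice; dosing began after 2 wk at mean tumour 0.2 cm³, n = 5/group. […] Body weight and signs monitored; treatment ended day 16.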

HCC827 = assay: Synergistic antiproliferative activity against human HCC827 cells assessed as combination index at ED90 measured after 72 hrs in presence of erlotinib by celltiter-glo assay; format: functional
Method in brief: (§2)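 Cells grown in RPMI 1640 with 10% heat-inactivated FBS at 37°C, 5% CO₂. Seeded at 2 to 3 × 10³ per well; drugs added 24 h later. […] Viability read as cellular ATP by CellTiter-Glo. CI calculated by Chou–Talalay from median-effect plots at ED50, ED75 and ED90.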

NCI-H661 = assay: Induction of apoptosis in human NCI-H661 cells assessed as fold induction of capsase-3/7 activity measured after 24 to 48 hrs in presence of gemcitabine by caspase-glo 3/7 assay; format: functional; conditions: time 24-48 hrs
SK-BR-3 = assay: Synergistic antiproliferative activity against human SK-BR-3 cells assessed as combination index at ED90 treated 24 hrs prior to lapatinib and measured after 72 hrs by celltiter-glo assay; format: functional; conditions: time 96 hrs
NCI-H1299 = assay: Synergistic antiproliferative activity against human NCI-H1299 cells assessed as combination index at ED50 measured after 72 hrs in presence of erlotinib by celltiter-glo assay; format: functional
HCC70 = assay: Synergistic antiproliferative activity against human HCC70 cells assessed as combination index at ED75 measured after 96 hrs in presence of lapatinib by celltiter-glo assay; format: functional
[7] = Toxicity in human NCI-H460 cells xenografted CD1 nude mouse assessed as body weight loss at 120 mg/kg, po administered 3 times per week for 2 weeks measured on day 14 to 16 in presence of gemcitabine; format: organism-based; conditions: in vivo, 336 h, time 14-16 day
Method in brief: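 NCI-H460 cells in 50% Matrigel/PBS injected s.c. into flank of CD1-nude mice; randomized at mean tumour 0.2 cm³ (n = 5). MK-2206 in 30% Captisol, 120 mg/kg p.o. days 0, 2, 4, 7, 9, 11. Carboplatin 50 mg/kg i.v. in saline days 0 and 7 (from day 12 after implant), or gemcitabine 100 mg/kg i.v. in saline days 0 and 7 (from day 8). Body weight monitored.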

BT-20 = assay: Synergistic antiproliferative activity against human BT-20 cells assessed as combination index at ED75 measured after 72 hrs in presence of docetaxel by celltiter-glo assay; format: functional; method in brief: as §2
[8] = molecular target: RAC-alpha serine/threonine-protein kinase (Homo sapiens) (UniProt P31749); assay: Inhibition of AKT phosphorylation at S473 residue in human NCI-H661 cells at 3 umol/L measured after 4 to 24 hrs in presence of carboplatin by MSD assay; conditions: time 4-24 hrs
MDA-MB-468 [9] = assay: Synergistic antiproliferative activity against human MDA-MB-468 cells assessed as combination index at ED50 measured after 96 hrs in presence of lapatinib by celltiter-glo assay; format: functional
MDA-MB-468 [10] = assay: Synergistic antiproliferative activity against lapatinib pretreated human MDA-MB-468 cells assessed as combination index at ED50 measured after 72 hrs by celltiter-glo assay; format: functional
PC-3 [11] = assay: Antitumor activity against human PC-3 cells xenografted in CD1 nude mouse assessed as tumor growth inhibition at 120 mg/kg, po administered 3 times per week for 2 weeks starting 24 hrs post docetaxel treatment and measured during compound dosing by caliper method; format: functional, organism-based; method in brief: as §1
SK-OV-3 [12] = assay: Synergistic antiproliferative activity against human SK-OV-3 cells assessed as combination index at ED50 measured after 72 hrs in presence of lapatinib by celltiter-glo assay; format: functional
A-431 = assay: Synergistic antiproliferative activity against human A-431 cells assessed as combination index at ED50 measured after 72 hrs in presence of erlotinib by celltiter-glo assay; format: functional
Method in brief: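 Cells were seeded at 2–3 × 10³ per well in RPMI 1640 with 10% FBS. At 24 h, MK-2206 and the partner drug were added simultaneously at constant concentration ratios spanning each agent's IC₅₀, for 72 h. Growth was read as cellular ATP by CellTiter-Glo. CI was taken from median-effect plots of each agent alone and in combination (Chou–Talalay), at ED₅₀, ED₇₅ and ED₉₀.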

Sequence of RAC-alpha serine/threonine-protein kinase (Homo sapiens) (P31749 whole entry): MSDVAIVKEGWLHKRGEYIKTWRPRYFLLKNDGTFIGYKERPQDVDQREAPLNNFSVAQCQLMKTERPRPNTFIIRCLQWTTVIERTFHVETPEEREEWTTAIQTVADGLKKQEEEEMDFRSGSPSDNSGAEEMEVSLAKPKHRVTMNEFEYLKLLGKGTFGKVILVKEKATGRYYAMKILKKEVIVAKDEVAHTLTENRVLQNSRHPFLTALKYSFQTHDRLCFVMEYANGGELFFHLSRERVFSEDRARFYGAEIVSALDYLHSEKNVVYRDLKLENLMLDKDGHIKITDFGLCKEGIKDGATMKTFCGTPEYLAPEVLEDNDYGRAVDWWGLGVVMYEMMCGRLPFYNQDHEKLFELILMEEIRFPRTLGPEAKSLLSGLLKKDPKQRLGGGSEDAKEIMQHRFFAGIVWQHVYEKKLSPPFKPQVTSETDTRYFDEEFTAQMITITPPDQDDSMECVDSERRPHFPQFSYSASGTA

SMILES: Cl.NC1(c2ccc(-c3nc4ccn5c(=O)[nH]nc5c4cc3-c3ccccc3)cc2)CCC1
- Activity (PC-3 [1]): Active
- CI90 (SK-OV-3 [2]): 0.18
- fold change (FC) (NCI-H460): 1.6
- CI75 (SK-OV-3 [3]): 0.18
- Activity [4]: Non-Toxic
- Activity (A2780): >40%
- inhibition [5]: Active
- Activity [6]: Non-Toxic
- CI90 (HCC827): 0.12
- fold change (FC) (NCI-H661): 1.3
- CI90 (SK-BR-3): 0.18
- CI50 (NCI-H1299): 0.28
- CI75 (HCC70): 0.18
- Activity [7]: Non-Toxic
- CI75 (BT-20): 0.7
- inhibition [8]: Active
- CI50 (MDA-MB-468 [9]): 0.18
- CI50 (MDA-MB-468 [10]): 0.18
- TGI (PC-3 [11]): Active
- CI50 (SK-OV-3 [12]): 0.07
- CI50 (A-431): 0.42

From ChEMBL document CHEMBL5705892, “MK-2206, an allosteric Akt inhibitor, enhances antitumor efficacy by standard chemotherapeutic agents or molecular targeted drugs in vitro and in vivo” (Mol Cancer Ther, 2010)
